Bioassay records (PubChem BioAssay)
VIM-2 inhibitor = blocks Pseudomonas aeruginosa VIM-2 metallo-beta-lactamase; purified VIM-2, nitrocefin hydrolysis, epi-absorbance fluorescence; inhibition, % at 5.6 µM; 0.89% of 290,000 active;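 active = inhibition above the mean of all tested compounds plus 3 SD, cutoff set per screening run, cut at about 7.5% in these data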;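 also: red hydrolysis product quenches plate fluorescence so inhibitors raise well fluorescence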
NadD block = NadD (S. aureus) enzyme inhibition. 0.78% of 360,000 active. inhibition, % at 20 µM. purified NadD enzyme, colorimetric absorbance read-out; in the data active = inhibition above about 26%
HCV core dimer = blocks dimerization of HCV core protein. TR-FRET GST/Flag-core106 dimerization, 1536-well. inhibition, % at 5 µM. 0.33% of 300,000 active;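 active = inhibition above the mean of all tested compounds plus 3 SD, set per screening campaign, cut at about 45% in these data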
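Assay system: GST-tagged and Flag-tagged HCV core protein residues 1-106 / Times: compound-protein-antibody incubation 4 h at 22.5 °C / Signal: time-resolved FRET, ex 340 nm, em 617 and 671 nm / Evaluation: % inhibition based on acceptor/donor emission ratio / Benchmarks: wells lacking GST-core106 and wells with excess unlabelled core106 / Repeats: singlicate, one well per compound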
IMP-1 inh-1 = inhibitors of Pseudomonas aeruginosa IMP-1 metallo-beta-lactamase. purified IMP-1, nitrocefin hydrolysis, epi-absorbance fluorescence. inhibition, % at 5.6 µM. 0.45% of 290,000 active;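 active = inhibition above the mean plus 3 SD of all compounds in the same screening run, cut at about 4.5% in these data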
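System: purified IMP-1; amount: IMP-1 0.2 nM before substrate addition; compound: single dose, 5.6 µM; times: 25 °C, 15 min preincubation, 25 min reaction; signal: Epi-absorbance via hydrolysed-nitrocefin quenching of white-plate fluorescence, 480/530 nm, EDTA stop; benchmarks: DMSO with and without IMP-1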
IMP-1 inh-2 = blocks IMP-1 metallo-beta-lactamase in VIM-2 selectivity screen; shares compounds with VIM-2 inhibitor; purified IMP-1, nitrocefin hydrolysis, epi-absorbance fluorescence; inhibition, % at 5.6 µM; 1,300 tested, under 10 active; AID 1856; call rule not given here
VIM-2 FRET inh = VIM-2 FRET inhibition, artifact counter-screen; shares compounds with VIM-2 inhibitor; 23% of 1,300 active; AID 1857; inhibition, % at 5.6 µM; purified VIM-2, CCF2 FRET substrate hydrolysis;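 active = inhibition above the mean of all tested compounds plus 3 SD, cut at about 19% in these data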
TEM-1 inh = selectivity counter-screen for VIM-2 inhibitors: E. coli TEM-1 inhibitors; AID 1866; shares compounds with VIM-2 inhibitor; 3% of 1,300 active; Purified TEM-1, nitrocefin hydrolysis, epi-absorbance fluorescence; inhibition, % at 5.6 µM;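 active = inhibition above that campaign's mean inhibition plus 3 SD, cut at about 0.46% in these data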
Target sequence (P62593 whole entry, looked up): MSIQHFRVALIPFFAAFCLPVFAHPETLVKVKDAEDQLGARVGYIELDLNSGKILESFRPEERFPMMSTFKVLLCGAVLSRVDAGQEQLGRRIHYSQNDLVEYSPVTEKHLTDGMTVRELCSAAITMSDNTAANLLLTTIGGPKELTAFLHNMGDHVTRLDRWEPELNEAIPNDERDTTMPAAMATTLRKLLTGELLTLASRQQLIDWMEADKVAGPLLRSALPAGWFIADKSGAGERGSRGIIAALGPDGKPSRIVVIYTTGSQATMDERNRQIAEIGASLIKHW
VIM-2 inh conf = confirmation of P. aeruginosa VIM-2 metallo-beta-lactamase inhibitors | purified VIM-2, nitrocefin hydrolysis, epi-absorbance | inhibition, % at 5.6 µM | shares compounds with VIM-2 inhibitor | 96% of 1,300 active;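 active = inhibition of the VIM-2 beta-lactamase enzyme above about 11% from the earlier first-round screen, limit read from the data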
A number is an active result; - = inactive; . = no result given. Rows were chosen to be rich in hits. Some 1.9% of all compounds tested hit in one or more screens of this group.

SMILES	VIM-2 inhibitor	NadD block	HCV core dimer	IMP-1 inh-1	others
Cc1ccc(CNC(=O)c2cc3c(C)nc4ccccc4c3o2)cc1	-	-	-	-
CCc1ccc(-c2cc(C(=O)Nc3ccc(S(=O)(=O)NC(C)=O)cc3)c3ccccc3n2)cc1	-	-	-	-
CCCN(CCC)Cc1cc(=O)oc2cc(C)cc(C)c12	.	-	.	.
Cc1nc2ncccn2c1-c1csc(Nc2ccc(S(N)(=O)=O)cc2)n1	17	-	-	-	IMP-1 inh-2=-;VIM-2 FRET inh=-;TEM-1 inh=-;VIM-2 inh conf=28
S=c1[nH]nc(-c2ccc3ncccc3c2)n1-c1ccc2c(c1)OCCO2	27	-	-	-	IMP-1 inh-2=-;VIM-2 FRET inh=52;TEM-1 inh=-;VIM-2 inh conf=33
Cc1nnc(NC(=O)Cn2nc(C)c3ccccc3c2=O)s1	-	-	-	-
CC[N+](CC)(CC)CCOc1ccc(/C=C/c2ccccc2)cc1	.	-	-	.
COc1ccc(S(=O)(=O)n2nc(OC(=O)c3cccs3)cc2NC(=O)c2cccs2)cc1	74	-	-	-	IMP-1 inh-2=-;VIM-2 FRET inh=37;TEM-1 inh=5.7;VIM-2 inh conf=16
CCCCN(CC)CCCNC(=O)c1cc2c(=O)n(C)c3ccccc3c2n1C	25	-	-	-	IMP-1 inh-2=-;VIM-2 FRET inh=-;TEM-1 inh=-;VIM-2 inh conf=30
O=C(c1ccc(Br)o1)N1N=C(c2ccc(Cl)cc2)CC1c1ccco1 (stereo not drawn)	12	-	-	-	IMP-1 inh-2=-;VIM-2 FRET inh=30;TEM-1 inh=-;VIM-2 inh conf=19
CCCc1cc(N2CCN(C(=O)c3ccco3)CC2)n2c(nc3ccccc32)c1C#N	14.3	-	-	-	IMP-1 inh-2=-;VIM-2 FRET inh=-;TEM-1 inh=-;VIM-2 inh conf=28.4
CN1CCN(c2ccc(NC(=S)NC(=O)/C=C/c3ccco3)cc2)CC1	50.4	-	-	-	IMP-1 inh-2=-;VIM-2 FRET inh=-;TEM-1 inh=-;VIM-2 inh conf=67.3
CCOC(=O)c1c(-c2ccccc2)oc2ccc(OCC(O)CNCCN(C)C)cc12 (stereo not drawn)	25	-	-	-	IMP-1 inh-2=-;VIM-2 FRET inh=20;TEM-1 inh=-;VIM-2 inh conf=38
CCC(c1nnnn1-c1ccc2c(c1)OCCO2)N1CCc2ccccc2C1 (stereo not drawn)	.	-	.	.
Cc1c(C)c2c(OCC(=O)NCc3ccncc3)cc3c(c2oc1=O)CCC(C)(C)O3	31	-	-	-	IMP-1 inh-2=-;VIM-2 FRET inh=-;TEM-1 inh=-;VIM-2 inh conf=41
Cc1cccc(N(C)S(=O)(=O)c2c(C)noc2C)c1	-	-	-	-
COc1ccc(OC)c(-c2cc(C(=O)Nc3sc4c(c3C#N)CCC(C)C4)c3ccccc3n2)c1 (stereo not drawn)	-	-	-	-
Cc1ccc(NC(=O)CSc2nnc(-c3n[nH]c4ccccc34)n2-c2ccccc2)c(C)c1	-	-	-	-
COCCCNC(=O)c1cc2c(=O)n3cccc(C)c3nc2n(C(C)C)c1=N	13	-	-	-	IMP-1 inh-2=-;VIM-2 FRET inh=-;TEM-1 inh=1.1;VIM-2 inh conf=28
Cc1cc(=S)c2ccccc2[nH]1	60.3	-	-	-	IMP-1 inh-2=-;VIM-2 FRET inh=-;TEM-1 inh=-;VIM-2 inh conf=57.4
CCOC(=O)c1cnc2ccc(C(=O)OC)cc2c1NCCCN1CCOCC1	70	-	.	-	IMP-1 inh-2=-;VIM-2 FRET inh=-;TEM-1 inh=-;VIM-2 inh conf=82
C=C(C)Cn1c(SCC(=O)N/N=C/c2cccc(O)c2)nc2ccccc2c1=O	-	-	-	-
CCOC(=O)c1cnc2c(cnn2C)c1NCCCn1ccnc1	74.5	-	-	-	IMP-1 inh-2=-;VIM-2 FRET inh=-;TEM-1 inh=-;VIM-2 inh conf=80.8
Cc1c(C)c2c(OCC(=O)Nc3cccnc3)cc3c(c2oc1=O)CCC(C)(C)O3	42	-	-	-	IMP-1 inh-2=-;VIM-2 FRET inh=-;TEM-1 inh=-;VIM-2 inh conf=52
Cc1cccc(C)c1NC(=S)NC(=O)c1ccc(Br)o1	-	-	-	-
SMILES	VIM-2 inhibitor	NadD block	HCV core dimer	IMP-1 inh-1	others
O=C(Nc1ccc(N2CCOCC2)c(S(=O)(=O)Nc2ccccc2Cl)c1)c1ccc(F)cc1	.	-	.	.
Cc1c(Cl)c(-c2n[nH]c(=S)n2-c2ccccc2)nn1C	19	-	-	-	IMP-1 inh-2=-;VIM-2 FRET inh=44;TEM-1 inh=-;VIM-2 inh conf=27
COc1cccc(NC(=O)CN(C)C(=O)c2cc(-c3ccco3)nc3ccccc23)c1	.	-	-	.
CN1CCN(c2ccc(NC(=O)COc3cccc4ccccc34)cc2)CC1	27.8	-	-	-	IMP-1 inh-2=-;VIM-2 FRET inh=-;TEM-1 inh=-;VIM-2 inh conf=33.4
CCC[C@@H](CNC)NC[C@H](Cc1ccccc1)NCCCCc1ccccc1	56	-	-	-	IMP-1 inh-2=-;VIM-2 FRET inh=-;TEM-1 inh=-;VIM-2 inh conf=66
O=C(OCC(=O)N1CCN(c2ccccc2)CC1)c1cc(F)c(F)cc1Cl	.	-	.	.
Cc1nnc2c(NC3CCCC3)nc3ccccc3n12	12	-	-	-	IMP-1 inh-2=-;VIM-2 FRET inh=-;TEM-1 inh=-;VIM-2 inh conf=23
COC(=O)c1c(NC(=O)C(=O)NCCCN2CCOCC2)sc2c1CC(C)(C)OC2	13	-	-	-	IMP-1 inh-2=-;VIM-2 FRET inh=-;TEM-1 inh=-;VIM-2 inh conf=20
Cc1ccc(-c2nnc3c4ccccc4c(C)nn23)cc1S(=O)(=O)N1CCN(CCO)CC1	25	-	-	-	IMP-1 inh-2=-;VIM-2 FRET inh=-;TEM-1 inh=-;VIM-2 inh conf=48
CC(=O)NC(C)(c1ccccc1)c1nc(-c2cccc3cccnc23)cs1 (stereo not drawn)	.	-	.	.
CC(C)COc1ccc(C(=O)OCC(=O)N(C)CC(=O)Nc2ccc(F)cc2)cc1	.	-	-	.
CCN1CCN(C(=S)NC(=O)c2cccc(Br)c2)CC1	.	-	.	.
Cc1nc2ccccc2c2oc(C(=O)NCCCN3CC(C)CC(C)C3)cc12 (stereo not drawn)	15.2	-	-	-	IMP-1 inh-2=-;VIM-2 FRET inh=-;TEM-1 inh=-;VIM-2 inh conf=24.1
CCc1cc(=O)oc2cc(C)cc(OCC(=O)NCc3ccncc3)c12	20.3	-	-	-	IMP-1 inh-2=-;VIM-2 FRET inh=-;TEM-1 inh=-;VIM-2 inh conf=30.4
Cc1ccc(S(=O)(=O)n2[nH]c(=O)cc2NC(=O)c2cccs2)cc1	70	.	-	-	IMP-1 inh-2=-;VIM-2 FRET inh=91;TEM-1 inh=-;VIM-2 inh conf=84
OC(CON=C1c2ccccc2-c2ccccc21)CN1CCNCC1 (stereo not drawn)	30	-	-	-	IMP-1 inh-2=-;VIM-2 FRET inh=-;TEM-1 inh=-;VIM-2 inh conf=45
CCCN1CCN(CCCNC(=O)CCCn2nc(C)c3sc4ccccc4c3c2=O)CC1	-	-	-	-
O=Cc1ccc2ccc3cccnc3c2n1	58.9	-	-	-	IMP-1 inh-2=-;VIM-2 FRET inh=-;TEM-1 inh=-;VIM-2 inh conf=69.9
CC(C)Cn1c(-c2ccco2)n[nH]c1=S	17	-	-	-	IMP-1 inh-2=-;VIM-2 FRET inh=49;TEM-1 inh=-;VIM-2 inh conf=31
COc1ccccc1OCCSc1nc2ccccc2n1CC(O)CO (stereo not drawn)	-	-	-	-
CCc1ccccc1NC(=O)COc1ccc(C(=S)N2CCCC2)cc1	-	-	-	-
N#Cc1ccsc1NC(=O)CSc1ncnc2ccccc12	-	-	80.0	-
CCCCn1c(N)c(N(CC)C(=O)CCNC(=O)NC23CC4CC(CC(C4)C2)C3)c(=O)[nH]c1=O	-	-	-	-
Cc1ccc(CC2(C)C(=O)Nc3c(Cl)cccc32)cc1 (stereo not drawn)	.	-	.	.
CN(C(=O)CSc1nnc(C2CC2)n1-c1ccccc1)C1CCS(=O)(=O)C1 (stereo not drawn)	.	-	.	.
Cc1cc(OCC(=O)NCCCn2ccnc2)c2c(C)c(C)c(=O)oc2c1	80	-	-	-	IMP-1 inh-2=-;VIM-2 FRET inh=-;TEM-1 inh=-;VIM-2 inh conf=85
COCCN(C(=O)CNC(=O)c1cccs1)C(C(=O)NC(C)(C)C)c1ccccc1 (stereo not drawn)	-	-	-	-
